According to ChEMBL document CHEMBL4024768, “Discovery and Optimization of Thiazolidinyl and Pyrrolidinyl Derivatives as Inhaled PDE4 Inhibitors for Respiratory Diseases” (J Med Chem, 2017):

Assays:
[1] = Inhibition of PDE4 in human U937 cell lysates assessed as residual cAMP after 2.5 mins by LANCE assay
[2] = Inhibition of PDE4 in human PBMC assessed as reduction in LPS-induced TNFalpha release after 18 hrs by quantitative ELISA
[3] = Protein binding in human plasma at 5 uM after 5 hrs by LC-MS/MS analysis; format: ADME, cell-free; conditions: read-out: PPB (converted)
[4] = Apparent permeability across apical to basolateral side in human Caco2 cells at 10 uM after 2 hrs by LC-MS/MS analysis; format: ADME, cell-based; conditions: Caco-2
[5] = Intrinsic clearance in human hepatocytes assessed per million cells at 1 uM measured after 90 mins by LC-MS/MS analysis; format: ADME, cell-based, Hepatocyte; conditions: read-out: CLH
In short: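 Compound at 1 μM with hepatocytes (1 million cells/mL) in Leibovitz L-15 at 37 °C, in duplicate. Sampled at 0, 10, 20, 30, 60 and 90 min, quenched with ice-cold acetonitrile, centrifuged, and unchanged compound measured by LC−MS/MS. Included 7-ethoxycoumarin and 7-hydroxycoumarin activity controls and cell-free medium controls.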

[6] = Intrinsic clearance in human liver microsomes at 1 uM measured after 60 mins in presence NADPH by LC-MS/MS analysis; format: ADME, microsome; conditions: read-out: CLH
In short: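 Compound at 1 μM with human liver microsomes (0.8 mg protein/mL) in Dulbecco's buffer pH 7.4, 1 mM NADPH, 37 °C, in duplicate. Sampled at 0, 5, 10, 20, 30 and 60 min, quenched with ice-cold acetonitrile, and unchanged compound measured by LC−MS/MS. No-NADPH controls; midazolam (1 μM) as phase I control.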

[7] = Metabolic stability in human plasma assessed as compound remaining at 1 uM measured after 60 mins in presence of NADPH by LC-MS/MS analysis; format: ADME, cell-free; conditions: read-out: Stability
[8] = Apparent permeability across basolateral to apical side in human Caco2 cells at 10 uM after 2 hrs by LC-MS/MS analysis; format: ADME, cell-based; conditions: Caco-2
[9] = Metabolic stability in human lung S9 fraction assessed as compound remaining at 1 uM measured after 60 mins in presence of NADPH by LC-MS/MS analysis; format: ADME; conditions: read-out: Stability

Compound | IC50 [1] [nM] | IC50 [2] [nM] | fraction unbound at 5 h, 5 µM [3] | Papp A→B at 2 h, 10 µM [4] [×10⁻⁶ cm/s] | hepatocyte CLint at 1 µM [5] [µL/min/1e6 cells] | microsomal CLint at 1 µM [6] [µL/min/mg] | remaining at 1 h, 1 µM [7] [%] | Papp B→A at 2 h, 10 µM [8] [×10⁻⁶ cm/s] | remaining at 1 h, 1 µM [9] [%]
O=C(O[C@@H](Cc1c(Cl)c[n+]([O-])cc1Cl)c1ccc(OC(F)F)c(OCC2CC2)c1)[C@@H]1SCCN1S(=O)(=O)c1cccnc1 (relative stereo) | 0.061 | 0.07 | – | – | – | – | – | – | –
COc1cc([C@H](Cc2c(Cl)c[n+]([O-])cc2Cl)OC(=O)[C@@H]2SCCN2S(=O)(=O)c2cccc(C(=O)N(C)C)c2)ccc1OC(F)F (relative stereo) | 0.014 | 0.032 | – | – | – | – | – | – | –
O=C(O[C@@H](Cc1c(Cl)c[n+]([O-])cc1Cl)c1ccc(OC(F)F)c(OCC2CC2)c1)c1ccccc1 | 0.072 | – | – | – | – | – | – | – | –
CN(C)C(=O)c1cccc(S(=O)(=O)N2CCS[C@H]2C(=O)O[C@@H](Cc2c(Cl)c[n+]([O-])cc2Cl)c2ccc(OC(F)F)c(OC3CCCC3)c2)c1 (relative stereo) | 0.021 | 0.04 | – | – | – | – | – | – | –
O=C(c1ccccc1)c1ccsc1C(=O)O[C@@H](Cc1c(Cl)c[n+]([O-])cc1Cl)c1ccc(OC(F)F)c(OCC2CC2)c1 | 0.32 | – | – | – | – | – | – | – | –
CN(C)C(=O)c1cccc(C(=O)N2CCS[C@H]2C(=O)O[C@@H](Cc2c(Cl)c[n+]([O-])cc2Cl)c2ccc(OC(F)F)c(OCC3CC3)c2)c1 | – | 0.57 | – | – | – | – | – | – | –
COCCS(=O)(=O)N1CCS[C@H]1C(=O)O[C@@H](Cc1c(Cl)c[n+]([O-])cc1Cl)c1ccc(OC(F)F)c(OCC2CC2)c1 (relative stereo) | 0.043 | 0.078 | – | – | – | – | – | – | –
CNC(=O)c1cc(S(=O)(=O)N2CCS[C@H]2C(=O)O[C@@H](Cc2c(Cl)c[n+]([O-])cc2Cl)c2ccc(OC(F)F)c(OCC3CC3)c2)cn1C (relative stereo) | 0.025 | 0.03 | 0.0016 | 1.26 | 47.6 | 202 | 100 | 18.3 | 63.5
CN(C)C(=O)c1cccc(S(=O)(=O)N2CCS[C@H]2C(=O)O)c1 | – | > 1000 | – | – | – | – | – | – | –
CS(=O)(=O)N1CCC[C@H]1C(=O)O[C@@H](Cc1c(Cl)c[n+]([O-])cc1Cl)c1ccc(OC(F)F)c(OCC2CC2)c1 (relative stereo) | 0.504 | 4.2 | – | – | – | – | – | – | –

Second part, the compound after the results:

IC50 [1] [nM] | IC50 [2] [nM] | fraction unbound at 5 h, 5 µM [3] | Papp A→B at 2 h, 10 µM [4] [×10⁻⁶ cm/s] | hepatocyte CLint at 1 µM [5] [µL/min/1e6 cells] | microsomal CLint at 1 µM [6] [µL/min/mg] | remaining at 1 h, 1 µM [7] [%] | Papp B→A at 2 h, 10 µM [8] [×10⁻⁶ cm/s] | remaining at 1 h, 1 µM [9] [%] | Compound
0.0351 | 0.042 | 0.0032 | 0.5 | 56.7 | 365 | 101 | 12.5 | 71.6 | COc1ccc(S(=O)(=O)N2CCC[C@H]2C(=O)O[C@@H](Cc2c(Cl)c[n+]([O-])cc2Cl)c2ccc(OC(F)F)c(OCC3CC3)c2)cc1C(=O)N(C)C (relative stereo)
0.0533 | 0.38 | – | – | – | – | – | – | – | CN(C)C(=O)c1cccc(S(=O)(=O)N2CCC[C@@H]2C(=O)O[C@@H](Cc2c(Cl)c[n+]([O-])cc2Cl)c2ccc(OC(F)F)c(OCC3CC3)c2)c1 (relative stereo)
0.055 | 0.035 | 0.0017 | 2.8 | 25.9 | 268 | 94 | 4.46 | 52.1 | CN(C)C(=O)c1cccc(S(=O)(=O)N2CSC[C@H]2C(=O)O[C@@H](Cc2c(Cl)c[n+]([O-])cc2Cl)c2ccc(OC(F)F)c(OCC3CC3)c2)c1
0.031 | 0.12 | – | – | – | – | – | – | – | CN(C)C(=O)c1cccc(S(=O)(=O)N2CCC[C@@H](C(=O)O[C@@H](Cc3c(Cl)c[n+]([O-])cc3Cl)c3ccc(OC(F)F)c(OCC4CC4)c3)C2)c1 (relative stereo)
0.056 | 0.012 | 0.0012 | 21.7 | 64.6 | 363 | 104 | 73.4 | 72.5 | CN(C)C(=O)c1cccc(S(=O)(=O)N2CCCC[C@H]2C(=O)O[C@@H](Cc2c(Cl)c[n+]([O-])cc2Cl)c2ccc(OC(F)F)c(OCC3CC3)c2)c1 (relative stereo)
0.094 | 0.203 | – | – | – | – | – | – | – | O=C(O[C@@H](Cc1c(Cl)c[n+]([O-])cc1Cl)c1ccc(OC(F)F)c(OCC2CC2)c1)[C@@H]1CCCCN1S(=O)(=O)c1ccccc1 (relative stereo)
